4 molecules from PMC3502708 (Journal of molecular biology, 2012) can be followed below.

Experiment [1] deals with endogenous H3K14ac / histone H3 in HEK293 cells. Format: cell-based. The settings on record: anti-Flag IP, anti-H3K14ac immunoblot. In outline: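 HEK293 cells were seeded at 300,000 per 6 cm dish and lipofection-transfected with Flag-tagged MORF N-terminal constructs (aa 1–352, or aa 1–215 lacking PHD1/2). After about 48 h, cells were lysed in buffer with 150 mM KCl and immunoprecipitated on anti-Flag M2 agarose. Beads were washed extensively and eluted in 50 mM phosphoric acid. Blots were probed with anti-Flag, anti-H3K14ac and anti-H3. Where indicated, TSA (3 μM) was added to the medium 6 h before harvest.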
Background: Immunoblotting shows a protein as a band on a membrane.

A further experiment relates to HEK293 cells. The experiment in a line: Live green fluorescence microscopy of GFP-MORF constructs. Type of experiment: cell-based. The conditions noted are these: 18 h post-transfection.

B1: N-MORF: entire N-terminal region of MORF (amino acids 1–352), Flag-tag fusion (protein)
chain: MVKLANPLYTEWILEAIQKIKKQKQRPSEERICHAVSTSHGLDKKTVSEQLELSVQDGSVLKVTNKGLASYKDPDNPGRFSSVKPGTFPKSAKGSRGSCNDLRNVDWNKLLRRAIEGLEEPNGSSLKNIEKYLRSQSDLTSTTNNPAFQQRLRLGAKRAVNNGRLLKDGPQYRVNYGSLDGKGAPQYPSAFPSSLPPVSLLPHEKDQPRADPIPICSFCLGTKESNREKKPEELLSCADCGSSGHPSCLKFCPELTTNVKALRWQCIECKTCSACRVQGRNADNMLFCDSCDRGFHMECCDPPLSRMPKGMWICQVCRPKKKGRKLLHEKAAQIKRRYAKPIGRPKNKLKQR
modifications: left off: Flag, end not stated, kept
B1: the “Co-immunoprecipitation of endogenous H3K14ac” value in experiment [1] is “co-immunoprecipitated endogenous H3K14ac”.

B2: GFP-N-MORF: GFP-tagged N-MORF (amino acids 1–352) (protein, UniProt Q8WYB5 1-352, looked up, fragment)
chain: MVKLANPLYTEWILEAIQKIKKQKQRPSEERICHAVSTSHGLDKKTVSEQLELSVQDGSVLKVTNKGLASYKDPDNPGRFSSVKPGTFPKSAKGSRGSCNDLRNVDWNKLLRRAIEGLEEPNGSSLKNIEKYLRSQSDLTSTTNNPAFQQRLRLGAKRAVNNGRLLKDGPQYRVNYGSLDGKGAPQYPSAFPSSLPPVSLLPHEKDQPRADPIPICSFCLGTKESNREKKPEELLSCADCGSSGHPSCLKFCPELTTNVKALRWQCIECKTCSACRVQGRNADNMLFCDSCDRGFHMECCDPPLSRMPKGMWICQVCRPKKKGRKLLHEKAAQIKRRYAKPIGRPKNKLKQR
modifications: GFP tag
Take B2: the “Subcellular localization of GFP-MORF construct” value in the experiment on HEK293 cells was “clearly associated with chromatin forming nuclear speckles”.

B3: N-MORFΔPHD1/2: N-MORF (amino acids 1–215) in which the PHD1/2 fingers are deleted, Flag-tag fusion (protein)
chain: MVKLANPLYTEWILEAIQKIKKQKQRPSEERICHAVSTSHGLDKKTVSEQLELSVQDGSVLKVTNKGLASYKDPDNPGRFSSVKPGTFPKSAKGSRGSCNDLRNVDWNKLLRRAIEGLEEPNGSSLKNIEKYLRSQSDLTSTTNNPAFQQRLRLGAKRAVNNGRLLKDGPQYRVNYGSLDGKGAPQYPSAFPSSLPPVSLLPHEKDQPRADPIPI
modifications: left off: Flag, end not stated, kept
On to B3, for which, in experiment [1], the “Co-immunoprecipitation of endogenous H3K14ac” value is “unable to pull down acetylated histone H3”.

B4: GFP-N-MORFΔPHD1/2: GFP-tagged N-MORFΔPHD1/2 (amino acids 1–215) (protein, UniProt Q8WYB5 1-215, looked up, fragment)
chain: MVKLANPLYTEWILEAIQKIKKQKQRPSEERICHAVSTSHGLDKKTVSEQLELSVQDGSVLKVTNKGLASYKDPDNPGRFSSVKPGTFPKSAKGSRGSCNDLRNVDWNKLLRRAIEGLEEPNGSSLKNIEKYLRSQSDLTSTTNNPAFQQRLRLGAKRAVNNGRLLKDGPQYRVNYGSLDGKGAPQYPSAFPSSLPPVSLLPHEKDQPRADPIPI
modifications: GFP tag
As for B4, the “Subcellular localization of GFP-MORF construct” value in the experiment with HEK293 cells is on record as “evenly dispersed in the nucleus”.
